# A selection: hits, their analogues and other compounds. The true share with any hit is near 1.6%.
# MBD2 inh – MBD2-methylated oligo binding inhibition; AID 686964; 370,000 compounds, 0.31% hits; TR-FRET, MBD2 binding to methylated oligonucleotide; Q9UBB5; inhibition, % at 4.4 µM; in the data active means inhibition above about 13%
# LEDGF integ inh – blocks HIV-1 LEDGF/p75-dependent DNA integration; 370,000 compounds, 0.64% hits; TR-FRET IN-LEDGF/p75 DNA integration, Eu/Cy5; inhibition, % at 3.7 µM;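 active means inhibition above the screen-wide mean plus 3 SD, cut at about 13% in these data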;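 further: signal is the Cy5 over europium emission ratio at 671 and 618 nm; 0% = plate median of compound wells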
# TDP2 absorb – blocks human TDP2 phosphodiesterase activity | O95551 | recombinant TDP2, T5PNP hydrolysis, p-nitrophenol absorbance 415 nm | inhibition, % at 12.8 µM | 370,000 compounds, 0.34% hits | AID 720702;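 active means inhibition above the mean of all tested compounds plus 3 SD, set per campaign, cut at about 25% in these data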;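 further: 0% = DMSO with enzyme and 100% = buffer with substrate but no TDP2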
# Target sequence (O95551 whole entry, looked up): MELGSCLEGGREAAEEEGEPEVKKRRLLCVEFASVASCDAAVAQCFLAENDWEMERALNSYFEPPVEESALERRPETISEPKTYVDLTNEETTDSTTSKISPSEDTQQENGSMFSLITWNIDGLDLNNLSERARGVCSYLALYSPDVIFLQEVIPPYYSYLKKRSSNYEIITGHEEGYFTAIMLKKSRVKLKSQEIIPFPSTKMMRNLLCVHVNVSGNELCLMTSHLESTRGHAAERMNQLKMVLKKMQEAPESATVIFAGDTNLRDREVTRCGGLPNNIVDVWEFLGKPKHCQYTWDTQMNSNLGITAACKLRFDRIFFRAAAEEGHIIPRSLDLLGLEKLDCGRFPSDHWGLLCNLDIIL
#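 Test system: human TDP2 enzyme; Input: 120 nM TDP2 per well; Buffer or medium: Mg2+-containing Tris-HCl buffer, pH 7.5; Reagent: 5 mM T5PNP; Dosing: 12.8 µM single point, 1% DMSO; Incubation: reaction 2 h, 37 °C; Detection: p-Nitrophenol epi absorbance; Read-out: % inhibition relative to enzyme-containing and enzyme-free wells; Replicates: single well per compound.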
# UHRF1 MBD2 ctr – blocks human UHRF1 binding to methylated DNA. UHRF1 binding to methylated oligo, TR-FRET. inhibition, % at 4.4 µM. AID 687016. 370,000 compounds, 0.75% hits;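 further: UHRF1 SRA domain binding a hemimethylated CpG hairpin DNA probe; 0% = median of test compound wells and 100% = reference inhibitor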
# UHRF1 DNA bind – inhibits human UHRF1 binding to methylated oligonucleotide, MBD2 counter-screen; shares compounds with MBD2 inh; TR-FRET; inhibition, % at 4.4 µM; 1,000 compounds, 25% hits; AID 720530;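 further: UHRF1 SRA domain binding a labeled hemimethylated CpG hairpin DNA; 0% = vehicle only and 100% = reference inhibitor with vehicle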
# MBD2 DBD conf – confirmation of human MBD2-DBD methylated oligonucleotide binding inhibitors. shares compounds with MBD2 inh. TR-FRET MBD2-DBD binding to methylated oligonucleotide. inhibition, % at 4.4 µM. 1,000 compounds, 26% hits; in the data active means inhibition above about 14%
# An asterisk follows results filed as active; x = no result given. Unless noted, no stated cut-off is given here; in the data, active means inhibition above about 21%; inactive means the rest.
SMILES,MBD2 inh,LEDGF integ inh,TDP2 absorb,UHRF1 MBD2 ctr,UHRF1 DNA bind,MBD2 DBD conf
COC(=O)C1CN(C2CCCC2)CCS(=O)(=O)N1Cc1cn(Cc2ccc(OC)cc2)nn1 (stereo not drawn),16*,5,3,-4,4,2
Cc1ccc(-c2nc3ncccn3c2NC(=O)c2cccc(C)c2)cc1,1,3,0,0,x,x
CCN(CC)CCn1c2ccccc2c2cnc(N)c(C#N)c21,16*,2,-7,17,21*,33*
COc1ccc(C)cc1NC(=O)c1cccc(C(=O)Nc2cc(C)ccc2OC)c1,74*,-5,7,-1,0,0
O=C(O)c1cccc(Sc2cc(Cl)ccc2C(=O)O)c1,13*,2,6,20,6,9
CC(C)C[C@H]1CN(CCCC[C@H]2CNC(=O)C(=O)N2CCc2ccc(O)cc2)C(=O)C(=O)N1Cc1ccccc1,13*,10,2,25*,7,3
Cc1ccc(NCCN(C)C)c2c(=O)c3cc(O)ccc3sc12,13*,1,2,-5,10,27*
COc1ccc(CN(C)CCCn2cnc3c(OCc4ccccc4)ncnc32)cc1OC,3,-1,7,19,x,x
C[C@@H]1[C@H](c2ccccc2)OC(O)([C@H](Cc2ccccc2)NC(=O)OC(C)(C)C)CN1C (stereo partly drawn),1,-3,3,2,x,x
O=C1C(=O)N(Cc2ccc(-c3ccc(Cl)nc3)cc2)c2ccc(OC(F)(F)F)cc21,4,-3,4,0,x,x
Cc1ccc(S(=O)(=O)c2cc(Nc3ccccc3)ccc2O)cc1,-1,-3,2,-3,x,x
COc1ccc(C(=O)OCCN(C)C2CN(Cc3cn(Cc4ccccc4Cl)nn3)S(=O)(=O)C2)cc1OC (stereo not drawn),0,1,4,3,x,x
C=CCN1C(C(=O)OC)CN(Cc2cn(Cc3ccc(C)cc3)nn2)CCS1(=O)=O (stereo not drawn),8,4,-8,16,x,x
CCCc1nn(-c2ccccc2)c2c1C(c1cccs1)C(C#N)=C(N)O2 (stereo not drawn),-5,-2,14,-9,x,x
COc1ccc(Cc2c(C3CCCCC3)nc3ccc(C)cn23)c(C)c1,18*,-1,1,25*,5,6
Cc1ccc(C2C(C#N)=C(N)Oc3n[nH]c(-c4cccnc4)c32)o1 (stereo not drawn),-4,3,14,-9,x,x
COc1ccc(NS(=O)(=O)c2ccc(SC)cc2)c(OC)c1,17*,2,4,23*,5,3
Cc1ccc(Cc2c(C3CCCCC3)nc3ccc(Br)cn23)cc1,7,-2,8,15,x,x
NC(=O)c1c(N)[nH]c(C(=O)c2ccccc2)c1-c1cccc2ccccc12,-4,-2,-8,-3,x,x
CCC1CCCCN1C(=O)COC(=O)c1cccs1 (stereo not drawn),17*,-1,7,14,1,7
CS(=O)(=O)N1CCC(C(=O)Nc2ccc(C(N)=O)cc2)CC1,40*,-2,1,-1,5,1
N#Cc1c(=O)c2nc(NCCCO)ncc2n2c(=O)c3ccccc3[nH]c12,-10,-1,-9,-6,x,x
Cc1ccc(C(=O)N/C(=C\c2ccccc2)C(=O)OCc2ccccc2)cc1,14*,0,7,14,6,4
Cc1cc2c(c(=O)o1)[C@@]1(C(=O)N(C)c3cc(Br)ccc31)C1=C(CCCC1=O)O2,6,6,2,4,x,x
CC(/C=N/NC(=O)CN1CCN(Cc2ccc(Cl)cc2)CC1)=C\c1ccco1,-5,0,2,-4,x,x
SMILES,MBD2 inh,LEDGF integ inh,TDP2 absorb,UHRF1 MBD2 ctr,UHRF1 DNA bind,MBD2 DBD conf
Cc1ccccc1CC(=O)N1CCN(C(=O)c2ccco2)CC1,2,0,4,-4,x,x
Cc1ccc(S(=O)(=O)NCC(=O)OCC(=O)c2ccc(S(=O)(=O)N3CCCCC3)cc2)cc1C,25*,-4,2,-1,2,4
N#Cc1cccc(NC(=O)CSc2sc3c(O)cc(=O)[nH]c3c2C#N)c1,2,3,-5,2,x,x
COc1cc2c(cc1OC)-c1c(OC)c(OC)cc3ccnc(c13)C2=O,33*,-2,6,37*,53*,46*
O=C(Cn1nc(-c2ccccc2Cl)ccc1=O)Nc1ccccc1-c1ccccc1,43*,2,-22,-1,8,2
COC(=O)[C@@]12CCCCC3=C1N(CCC3)C(=O)[C@H]2CC(=O)N1CCCCC1,3,3,-4,3,x,x
CC(Sc1nnnn1C)C(=O)Nc1nc(-c2ccc(F)c(F)c2)cs1 (stereo not drawn),18*,11,-2,27*,2,4
C=CCN(CC=C)Cc1c(O)ccc2c1oc(=O)c1ccccc12,13*,0,-9,16,-1,12
CCc1ccc(NC(=O)CCCN2C(=S)NC(C)(C)CC2C)cc1 (stereo not drawn),19*,4,-14,2,3,3
CCCSC1=N/C(=C\c2ccc([N+](=O)[O-])o2)C(=O)S1,19*,35*,9,52*,21*,4
O=C1COc2ccc(C(=O)COC(=O)/C=C/c3ccc(Br)o3)cc2N1,19*,24*,-1,46*,44*,32*
CCCc1nc2c(C)cc(Br)cn2c1Cc1ccccc1,13*,-1,-5,22*,11,6
CCCc1nc2ccc(Cl)cn2c1Cc1ccccc1,18*,-1,-1,23*,10,5
Cc1c(Cl)cnc(NC(=O)COC(=O)/C=C/c2ccco2)c1Cl,1,7,18,8,x,x
CCOC(=O)[C@@]12CCCC3=C1N(CCC3)C(=O)[C@H]2CC(=O)NCc1ccccc1,1,3,-3,-1,x,x
Oc1ccc(C=Nc2ccccc2-c2nc3ccccc3[nH]2)c(O)c1,-4,3,0,-4,x,x
O=C(CN1C(=O)C2(OCCCO2)c2ccccc21)NCc1ccc(F)cc1,2,-1,1,1,x,x
COc1ccc2sc(-c3ccccc3OC)c(C#CCCO)c2c1,15*,3,-9,17,9,7
O=C(N[C@@H](Cc1cccnc1)C(=O)N1CCC[C@H]1C(=O)NCc1ccccc1)c1ccccc1,-3,-2,3,1,x,x
CCn1c2ccccc2c2cc(NC(C)=O)ccc21,1,-3,-3,1,x,x
CCOC(=O)c1c(NC(=O)c2ccc(S(=O)(=O)N3CCOCC3)cc2)sc2c1CCN(C(C)C)C2,20*,0,1,25*,34*,27*
Cc1cc(C)c2c(N)c3ccccc3nc2n1,20*,0,-12,22*,21*,25*
CN1OC[C@@H]2CN(C(=O)C3CCCCC3)[C@H](c3ccc(N4CCCCC4)cc3)C[C@@H]21,-4,-9,-2,-3,x,x
